Screens as filed in PubChem BioAssay.
An excerpt weighted towards active compounds, which were near 5.3% of everything screened.
FAK blocker = inhibitors of human focal adhesion kinase; Q05397; biochemical FAK kinase activity assay; inhibition, %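 (tested at 7 µM)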; 97,000 compounds, 0.84% hits; in the data active = inhibition above about 19%;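 also: 0% = DMSO and 100% = reference compound high control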
PLK1 kinase inh = inhibitors of human PLK1 kinase. inhibition, % at 10 µM. P53350. recombinant PLK1 kinase, TR-FRET peptide phosphorylation. 97,000 compounds, 0.53% hits;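 active = inhibition of 50% or more in the single-concentration screen; inactive = inhibition below 50%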;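 also: 0% = DMSO max control and 100% = H-89 dihydrochloride min control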
Rev-RRE block = HIV Rev-RRE protein-RNA interaction inhibition. P05866. Rev peptide-RRE RNA binding, FRET. inhibition, % at 8 µM. 97,000 compounds, 0.79% hits;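 active = inhibition above the screen-wide mean plus 3 SD, cut at about 35% in these data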;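 also: 0% = median DMSO wells and 100% = median Neomycin B control wells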
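System: Cy5-labelled duplex RRE RNA binding fluorescein-labelled HIV Rev peptide; Signal: fluorescein-to-Cy5 FRET, 480 nm excitation; Also added: labelled Rev peptide; Compound: one concentration, 8 µM nominal; Buffer or medium: HEPES pH 7.5 salt buffer with EDTA; Read-out: % inhibition of FRET ratio versus controls; Schedule: 5 min preincubation and 15 min binding, 25 °C.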
EphB4 ephrin blk = blocks human EphB4 binding to ephrin-B2; P54760; EphB4 LBD / TNYL-RAW-Alexa532 peptide, fluorescence polarization; inhibition, % at 7 µM; 97,000 compounds, 0.15% hits;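 active = inhibition above the screen-wide mean inhibition plus 3 SD, cut at about 15% in these data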;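 also: 0% = DMSO wells and 100% = excess unlabeled TNYL-RAW peptide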
PLK1 PBD inh = Plk1 (human) PBD binding inhibition; inhibition, %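 (tested at about 20 µM)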; 97,000 compounds, 0.13% hits; AID 693; Plk1 PBD phosphopeptide binding, fluorescence polarization; P53350; in the data active = inhibition above about 34%, passing the limit was not always enough
Cav32 inh = blocks human Cav3.2 T-type calcium channel | O95180 | Cav3.2-expressing cells, Fluo-4 calcium fluorescence FDSS; hits give low values | B-score at 10 µM | 100,000 compounds, 4% hits | AID 449739;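 active = single-dose well whose peak fluorescence ratio is a statistical outlier from its plate by either plate-standardised score or position-corrected B-score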
Target sequence (O95180 whole entry, looked up): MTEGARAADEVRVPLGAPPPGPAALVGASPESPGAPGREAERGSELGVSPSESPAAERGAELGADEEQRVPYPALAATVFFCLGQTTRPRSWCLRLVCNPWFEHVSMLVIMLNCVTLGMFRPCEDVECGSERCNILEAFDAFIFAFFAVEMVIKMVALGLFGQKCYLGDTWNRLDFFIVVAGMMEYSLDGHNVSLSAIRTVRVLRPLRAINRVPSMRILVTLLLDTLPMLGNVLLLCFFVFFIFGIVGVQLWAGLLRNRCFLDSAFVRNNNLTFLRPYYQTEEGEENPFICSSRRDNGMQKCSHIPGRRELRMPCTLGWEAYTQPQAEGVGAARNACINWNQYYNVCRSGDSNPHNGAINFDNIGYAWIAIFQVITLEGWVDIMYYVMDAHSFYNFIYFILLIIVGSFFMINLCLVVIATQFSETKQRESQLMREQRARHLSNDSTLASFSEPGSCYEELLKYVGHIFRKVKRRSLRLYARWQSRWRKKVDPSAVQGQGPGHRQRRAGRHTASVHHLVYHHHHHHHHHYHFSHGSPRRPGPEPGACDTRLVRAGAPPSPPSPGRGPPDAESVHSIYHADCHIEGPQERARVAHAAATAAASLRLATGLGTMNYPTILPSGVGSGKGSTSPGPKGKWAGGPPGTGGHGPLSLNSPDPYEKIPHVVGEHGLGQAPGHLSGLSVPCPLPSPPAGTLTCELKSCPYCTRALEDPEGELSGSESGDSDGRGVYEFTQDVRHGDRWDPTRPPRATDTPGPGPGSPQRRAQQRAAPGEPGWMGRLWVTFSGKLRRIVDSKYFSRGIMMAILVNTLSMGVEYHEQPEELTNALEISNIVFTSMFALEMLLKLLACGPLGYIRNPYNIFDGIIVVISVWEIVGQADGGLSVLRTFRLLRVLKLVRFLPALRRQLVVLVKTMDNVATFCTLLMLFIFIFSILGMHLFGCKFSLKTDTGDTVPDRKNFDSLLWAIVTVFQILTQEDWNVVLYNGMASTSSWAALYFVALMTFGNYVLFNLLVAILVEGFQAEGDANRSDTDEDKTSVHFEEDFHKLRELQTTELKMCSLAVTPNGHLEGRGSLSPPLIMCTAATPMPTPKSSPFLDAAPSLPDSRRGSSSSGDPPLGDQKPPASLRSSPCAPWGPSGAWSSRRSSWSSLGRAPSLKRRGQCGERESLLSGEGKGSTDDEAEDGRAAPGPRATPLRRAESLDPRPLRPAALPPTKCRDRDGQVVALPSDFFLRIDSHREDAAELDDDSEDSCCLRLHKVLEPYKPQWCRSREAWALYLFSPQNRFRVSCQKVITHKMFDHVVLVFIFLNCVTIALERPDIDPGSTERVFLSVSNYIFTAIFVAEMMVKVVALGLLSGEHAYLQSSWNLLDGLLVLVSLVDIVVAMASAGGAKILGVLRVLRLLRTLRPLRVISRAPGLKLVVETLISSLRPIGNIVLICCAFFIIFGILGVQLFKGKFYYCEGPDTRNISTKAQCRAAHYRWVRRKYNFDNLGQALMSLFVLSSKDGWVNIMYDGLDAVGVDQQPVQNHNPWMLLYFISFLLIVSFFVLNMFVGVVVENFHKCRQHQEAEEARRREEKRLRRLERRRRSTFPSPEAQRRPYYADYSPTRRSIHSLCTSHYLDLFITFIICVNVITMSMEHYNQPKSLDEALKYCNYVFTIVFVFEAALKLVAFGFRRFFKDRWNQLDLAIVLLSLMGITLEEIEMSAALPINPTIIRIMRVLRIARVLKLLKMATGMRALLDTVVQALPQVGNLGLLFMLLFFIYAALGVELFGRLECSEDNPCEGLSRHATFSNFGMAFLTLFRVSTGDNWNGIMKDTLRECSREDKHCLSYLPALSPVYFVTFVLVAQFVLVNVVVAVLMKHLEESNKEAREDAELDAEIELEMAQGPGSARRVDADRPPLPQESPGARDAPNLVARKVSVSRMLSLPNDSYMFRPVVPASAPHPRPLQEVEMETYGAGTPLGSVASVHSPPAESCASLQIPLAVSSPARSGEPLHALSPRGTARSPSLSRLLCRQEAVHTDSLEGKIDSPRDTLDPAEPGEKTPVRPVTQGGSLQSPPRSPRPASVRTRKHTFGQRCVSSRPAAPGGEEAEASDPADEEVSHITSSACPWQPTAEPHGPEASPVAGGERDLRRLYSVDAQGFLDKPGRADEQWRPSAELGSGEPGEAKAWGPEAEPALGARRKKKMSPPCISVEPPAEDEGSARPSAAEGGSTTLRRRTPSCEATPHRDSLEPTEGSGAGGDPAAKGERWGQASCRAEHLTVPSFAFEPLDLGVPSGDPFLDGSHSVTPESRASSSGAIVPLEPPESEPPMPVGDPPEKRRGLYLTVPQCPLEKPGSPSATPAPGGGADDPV
Active calls of the source: *.

What do the screens show for `CS(=O)(=O)n1nc(-c2ccc(Cl)cc2)nc1SCc1ccccc1`?
FAK blocker: -1.7; PLK1 kinase inh: -8.5; Rev-RRE block: 23.9; EphB4 ephrin blk: 3.9; PLK1 PBD inh: 11.2; Cav32 inh: -3.9

Results for CCOc1ccc(NC(=O)C(C)Oc2ccccc2C(=O)Nc2ccc(C)c(Cl)c2)cc1 (centres undefined) ?
FAK blocker: 2.2; PLK1 kinase inh: -7.8; Rev-RRE block: 14.8; EphB4 ephrin blk: 16.8*; PLK1 PBD inh: -2.5; Cav32 inh: -0.0873

What do the screens show for `CN(C)C(=O)Cn1c(SCC(=O)Nc2ccc3c(c2)OCO3)nc2ccccc21`?
FAK blocker: -1.0; PLK1 kinase inh: -6.2; Rev-RRE block: 0.4; EphB4 ephrin blk: 0.4; PLK1 PBD inh: -7.5; Cav32 inh: 0.17

How did Cn1c(SCC(=O)NCc2ccco2)nnc1-c1c[nH]c2ccccc12 do in these assays?
FAK blocker: -2.1; PLK1 kinase inh: 65.1*; Rev-RRE block: -0.8; EphB4 ephrin blk: -6.1; PLK1 PBD inh: -14.6; Cav32 inh: 0.219

Results for C[C@@H]1CC[C@]2(O[C@H](CCO)C[C@H](O)[C@H]2O)O1 ?
Cav32 inh: 0.33

Results for Cc1ccc(C(=O)NC(=S)NNC(=O)c2ccccc2[N+](=O)[O-])cc1 ?
FAK blocker: 0.0; PLK1 kinase inh: -8.5; Rev-RRE block: 6.0; EphB4 ephrin blk: 3.7; PLK1 PBD inh: -9.3; Cav32 inh: -7.98*

How did Nc1cc2c([N+](=O)[O-])cccc2o1 do in these assays?
FAK blocker: -1.8; PLK1 kinase inh: 16.4; Rev-RRE block: 50.6*; EphB4 ephrin blk: -8.0; PLK1 PBD inh: -9.2; Cav32 inh: 0.754

What do the screens show for `COC(=O)c1c(C)c(OC(=O)c2c(C)cc(O)c(C=O)c2O)cc(C)c1O`?
Cav32 inh: 0.891

Results for Cc1ccc([C@@H]2C3COCC=C3C(C#N)=C(N)C2(C#N)C#N)o1 (some centres undefined) ?
FAK blocker: 1.7; PLK1 kinase inh: -0.8; Rev-RRE block: 41.6*; EphB4 ephrin blk: -0.5; PLK1 PBD inh: -17.2; Cav32 inh: 0.018

How did COc1ccccc1CCNCc1ccc(OC)c(OCc2ccccc2)c1 do in these assays?
FAK blocker: -4.1; PLK1 kinase inh: -10.1; Rev-RRE block: 9.9; EphB4 ephrin blk: 4.3; PLK1 PBD inh: 8.5; Cav32 inh: -4.76*

What do the screens show for `CCCN(CCC)C1=N/C(=C\c2ccco2)C(=O)N1c1ccccc1`?
FAK blocker: -1.6; PLK1 kinase inh: -5.7; Rev-RRE block: 14.0; EphB4 ephrin blk: 6.8; PLK1 PBD inh: 21.5; Cav32 inh: -4.92*

Results for CCCCCCCCCCCCCCCC(=O)OC[C@H](COP(=O)([O-])OCC[N+](C)(C)C)OC(=O)CCCCCCCCCCCCCCC ?
Cav32 inh: 0.144

How did COc1cccc(CN2C(=O)C3CCCN3c3ccc(S(=O)(=O)N4CCOCC4)cc32)c1 (centres undefined) do in these assays?
FAK blocker: -1.3; PLK1 kinase inh: -18.5; Rev-RRE block: 6.5; EphB4 ephrin blk: 4.4; PLK1 PBD inh: 20.1; Cav32 inh: -0.758

How did CCOC(=O)C1=C(C)NC(=O)NC1c1ccccc1Cl (centres undefined) do in these assays?
FAK blocker: 3.5; PLK1 kinase inh: -10.4; Rev-RRE block: 0.9; EphB4 ephrin blk: 7.5; PLK1 PBD inh: -16.3; Cav32 inh: -0.0647

What do the screens show for `COc1ccc(NC(C)C(=O)Nc2ccc(C(C)(C)C)cc2)cc1Cl` (centres undefined)?
FAK blocker: 0.8; PLK1 kinase inh: -8.5; Rev-RRE block: 5.2; EphB4 ephrin blk: 4.7; PLK1 PBD inh: -11.8; Cav32 inh: -6.02*

Results for [O-][n+]1c2c(c3c4non(O)c4ccc31)CCCC2 ?
FAK blocker: 3.6; PLK1 kinase inh: -1.5; Rev-RRE block: 4.0; EphB4 ephrin blk: -2.8; PLK1 PBD inh: 4.2; Cav32 inh: -6.75*

Results for O=C(Cc1ccc(Nc2nc3ccc(Br)cc3[nH]2)cc1)NCCc1cccs1 ?
FAK blocker: 3.8; PLK1 kinase inh: 0.1; Rev-RRE block: 16.7; EphB4 ephrin blk: 5.2; PLK1 PBD inh: 2.5; Cav32 inh: -3.16*

What do the screens show for `CC1=C(C(=O)OCc2ccccc2)C(c2cccnc2)n2ncnc2N1` (centres undefined)?
FAK blocker: -4.5; PLK1 kinase inh: 36.3; Rev-RRE block: 2.5; EphB4 ephrin blk: -2.3; PLK1 PBD inh: -14.7; Cav32 inh: -0.284

Results for O=C(CSc1nc2nc(-c3cccs3)cc(C(F)(F)F)c2c(=O)[nH]1)NCc1ccco1 ?
FAK blocker: 0.5; PLK1 kinase inh: -3.0; Rev-RRE block: 6.2; EphB4 ephrin blk: -8.2; PLK1 PBD inh: -5.3; Cav32 inh: -3.97*

What do the screens show for `COCCn1cnnc1SCC(=O)c1ccc(S(=O)(=O)N2CCCC2)cc1`?
Cav32 inh: -0.0108

What do the screens show for `CCOC(=O)CSc1nc(CC)nc2ccccc12`?
Cav32 inh: 0.347

What do the screens show for `Cc1sc2nc(CN(C(=O)NC3CCCCC3)C3CCCC3)[nH]c(=O)c2c1C`?
FAK blocker: 0.4; PLK1 kinase inh: -13.0; Rev-RRE block: 5.1; EphB4 ephrin blk: -2.5; PLK1 PBD inh: -21.0; Cav32 inh: -0.013

Results for Cc1ccc(SCC(=O)N(Cc2nc(-c3ccccc3)no2)C(C)C)cc1 ?
FAK blocker: 1.1; PLK1 kinase inh: -14.3; Rev-RRE block: 8.1; EphB4 ephrin blk: -5.0; PLK1 PBD inh: -15.9; Cav32 inh: -2.67

Results for Cc1sc2nc(CN(C(=O)c3cccs3)C3CCCC3)[nH]c(=O)c2c1C ?
FAK blocker: -1.9; PLK1 kinase inh: -15.4; Rev-RRE block: 6.7; EphB4 ephrin blk: 1.8; PLK1 PBD inh: 5.9; Cav32 inh: -4.8*

How did Cc1[nH]nc2c1C(c1ccsc1C)C(C#N)=C(N)O2 (centres undefined) do in these assays?
FAK blocker: 1.1; PLK1 kinase inh: 61.5*; Rev-RRE block: 5.8; EphB4 ephrin blk: 4.8; PLK1 PBD inh: 9.9; Cav32 inh: -1.88

Results for O=C(O)c1ccc2c(c1)C(=O)N(c1ccc(Cl)cn1)C2=O ?
FAK blocker: -5.1; PLK1 kinase inh: -14.1; Rev-RRE block: 0.9; EphB4 ephrin blk: -6.1; PLK1 PBD inh: -6.2; Cav32 inh: 0.0116

What do the screens show for `CCn1c(SCc2cccnc2)nnc1-c1c[nH]c2ccccc12`?
FAK blocker: -1.5; PLK1 kinase inh: 66.9*; Rev-RRE block: 6.5; EphB4 ephrin blk: 3.6; PLK1 PBD inh: -11.7; Cav32 inh: 0.62

How did FC(F)(F)c1cc(C(F)(F)F)c2ccc(N3CCN(c4ncccn4)CC3)nc2n1 do in these assays?
FAK blocker: -1.4; PLK1 kinase inh: -14.5; Rev-RRE block: 2.9; EphB4 ephrin blk: -1.3; PLK1 PBD inh: 14.1; Cav32 inh: 0.0366

What do the screens show for `COc1cccc(CN2C[C@]34C=C[C@@H](C[C@@H]3S2(=O)=O)O4)c1`?
Cav32 inh: 0.45

What do the screens show for `Cc1cc(C)cc(N(CC(=O)NCc2ccc3c(c2)OCO3)C(=O)CCC(=O)Nc2ccccn2)c1`?
FAK blocker: -1.1; PLK1 kinase inh: -9.1; Rev-RRE block: -0.2; EphB4 ephrin blk: -3.6; PLK1 PBD inh: 17.9; Cav32 inh: -6.08*
